Data reported in BindingDB's records for doi:10.1021/jm030916r (Uppsala University, 2004).
pIC50: −log10 of the molar value.

Assays:
Thioredoxin reductase 3 [1] = target: T1, Thioredoxin reductase 3 (Homo sapiens, UniProt Q86VQ6); assay: Inhibition of thioredoxin reductase
T1 sequence (Q86VQ6 whole entry): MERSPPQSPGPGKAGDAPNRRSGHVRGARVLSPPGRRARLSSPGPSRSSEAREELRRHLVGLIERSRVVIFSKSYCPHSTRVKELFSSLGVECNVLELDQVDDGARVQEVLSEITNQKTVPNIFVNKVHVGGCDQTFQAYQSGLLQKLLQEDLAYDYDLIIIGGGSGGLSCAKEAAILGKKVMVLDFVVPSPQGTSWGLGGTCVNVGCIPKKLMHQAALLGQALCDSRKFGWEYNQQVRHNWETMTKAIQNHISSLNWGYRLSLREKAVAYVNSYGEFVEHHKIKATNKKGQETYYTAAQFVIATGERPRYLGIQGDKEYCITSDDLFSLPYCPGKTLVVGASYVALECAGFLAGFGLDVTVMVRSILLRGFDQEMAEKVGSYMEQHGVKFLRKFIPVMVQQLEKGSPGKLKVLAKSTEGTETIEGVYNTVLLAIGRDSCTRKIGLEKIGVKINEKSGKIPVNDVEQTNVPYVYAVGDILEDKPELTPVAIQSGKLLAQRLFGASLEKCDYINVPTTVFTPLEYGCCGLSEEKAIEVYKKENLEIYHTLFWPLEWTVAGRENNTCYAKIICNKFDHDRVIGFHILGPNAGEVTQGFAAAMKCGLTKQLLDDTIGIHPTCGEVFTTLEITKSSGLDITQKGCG
Procedure, shortened: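 TrxR-only activity in HE buffer (100 mM HEPES pH 7.2, 5 mM EDTA) with 1.0 μM TrxR, 10 mM DTNB, 1 mM NADPH and inhibitor (final). Compound and enzyme added first, reaction started with NADPH/DTNB at 37 °C. OD 412 nm read every 10 s for initial linear rates. IC50 is 50% inhibition of thionitrobenzoate formation.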

Thioredoxin reductase 3 [2] = target: T1, Thioredoxin reductase 3; assay: Inhibition of thioredoxin reductase in the presence of thioredoxinand insulin
Procedure, shortened: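 Insulin reduction coupled to Trx/TrxR, final concentrations: 100 mM HEPES pH 7.2, 5 mM EDTA, 1 mM NADPH, 1.0 μM TrxR, 0.8 μM Trx, 2.5 mg/mL bovine insulin plus inhibitor. 30 min at 37 °C, stopped with 6 M guanidine HCl/50 mM Tris pH 8.0/10 mM DTNB, absorbance at 412 nm. IC50 for 50% inhibition of thionitrobenzoate formation.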

## OCC1O[C@@H]2O[C@@H]3C(C[Te]c4ccccc4)O[C@H](O[C@@H]4C(CO)O[C@H](O[C@@H]5C(CO)O[C@H](O[C@@H]6C(CO)O[C@@H](O[C@@H]7C(CO)O[C@H](O[C@@H]8C(CO)O[C@H](O[C@H]1C(O)C2O)C(O)C8O)C(O)C7O)C(O)C6O)C(O)C5O)C(O)C4O)C(O)C3O (some centres not stated)
Thioredoxin reductase 3 [1]
  pIC50: 4.75
Thioredoxin reductase 3 [2]
  pIC50: 4.74
